Assay results taken from ChEMBL document CHEMBL4007421, “Discovery and Preclinical Characterization of 3-((4-(4-Chlorophenyl)-7-fluoroquinoline-3-yl)sulfonyl)benzonitrile, a Novel Non-acetylenic Metabotropic Glutamate Receptor 5 (mGluR5) Negative Allosteric Modulator for Psychiatric Indications” (J Med Chem, 2017).

Columns and labels:
Rattus norvegicus = test: Therapeutic index, ratio of plasma concentration causing effect on spatial learning performance in po dosed Wistar rat by Morris water maze test to plasma concentration causing anxiolytic activity in Wistar rat by Vogel punished drinking conflict test
Method in brief: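 Index is the plasma level in rats at 30 mg/kg p.o. in the Morris water maze (sampled after the last trial on Day 4) divided by the plasma level at the Vogel minimum effective dose. Vogel plasma was sampled right after the test.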

Cytochrome P450 1A2 = molecular target: T1, Cytochrome P450 1A2 (Homo sapiens, UniProt P05177); test: Inhibition of CYP1A2 in human liver microsomes; format: ADME
T1 sequence (P05177 whole entry): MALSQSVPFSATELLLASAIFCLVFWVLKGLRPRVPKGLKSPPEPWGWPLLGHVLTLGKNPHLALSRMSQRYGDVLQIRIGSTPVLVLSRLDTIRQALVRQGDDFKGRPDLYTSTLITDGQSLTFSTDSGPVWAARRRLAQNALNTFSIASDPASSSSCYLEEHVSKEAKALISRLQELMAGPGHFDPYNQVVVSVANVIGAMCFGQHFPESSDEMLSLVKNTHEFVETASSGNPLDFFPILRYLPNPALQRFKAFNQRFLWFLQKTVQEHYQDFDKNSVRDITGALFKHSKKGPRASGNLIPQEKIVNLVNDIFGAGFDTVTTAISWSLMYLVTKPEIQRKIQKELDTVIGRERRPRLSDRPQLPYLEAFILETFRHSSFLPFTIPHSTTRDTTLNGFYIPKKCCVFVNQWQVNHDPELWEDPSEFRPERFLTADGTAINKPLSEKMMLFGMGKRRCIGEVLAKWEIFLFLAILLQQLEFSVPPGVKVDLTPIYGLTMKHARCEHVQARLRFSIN

[1] = Tmax in fasted male beagle dog at 1 mg/kg, po; format: ADME, organism-based, Canis lupus familiaris; conditions: in vivo
Method in brief: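 Single-dose PK: i.v. and oral dosing in Crl:CD(SD) rats and beagle dogs, plus a pilot oral nasogastric study in Cynomolgus monkeys using a Type IV lipid formulation. Rat i.v. vehicle was 80% cosolvent. Monkeys were fasted from 2 h before until 2 h after dosing, n=3 per sex. Rats also received [14C]-labelled compound orally at 50 mg/kg, with total radioactivity followed. Parameters are means; monkey values are medians.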

N#Cc1cccc(S(=O)(=O)c2cnc3cc(F)ccc3c2-c2ccc(Cl)cc2)c1
TI (Rattus norvegicus): 28.3 | IC50 (Cytochrome P450 1A2): > 10 µM | Tmax [1]: 45 min
